This sample holds only a part of the variants without activity.
B1: tRNA (parent)
chain: GUUCCGUUGGCGUAAUGGUAACGCGUCUCCCUCCUAAGGAGAAGACUGCGGGUUCGAGUCCCGUACGGAACG

Variants of: B1
Test: yeast fitness relative to wild type (ratio to wild type); higher = fitter; tRNA-Arg(CCU), competitive growth, 37 C, YPD
Procedure, shortened: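 Changes in genotype frequencies gave Darwinian fitness relative to wild type. Frequencies were read by 100-nucleotide paired-end sequencing of gene amplicons before and after pooled Saccharomyces cerevisiae strains, carrying tRNA-Arg(CCU) gene variants at the native locus, were competed in YPD at 37°C for 24 hours in six replicates. A genotype was kept only with ≥ 100 starting reads, and estimates < 0.5 were set to 0.5.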

First: C11A C30A
Second: C11A C30A G52C A65G
The yeast fitness of the first is higher: 0.523 for the first, at most 0.5 for the second.

C11A C30G and C11A C30G A45U A57G C60A cannot be ordered by yeast fitness: at most 0.5 for the first, at most 0.5 for the second.

C11A C30G A45U G56C and C11A C30G C31U U32C A42G G52A cannot be ordered by yeast fitness: at most 0.5 for the first, at most 0.5 for the second.

Going from C11A C30G C31U U32C G52A to C11A C30G G48C, the yeast fitness falls from 0.566 to at most 0.5.

Going from C11A C30U to C11A C30U A43C G67U, the yeast fitness falls from 0.598 to at most 0.5.

C11A C30U C49A and C11A C30U C49G G50A U64A cannot be ordered by yeast fitness: at most 0.5 for the first, at most 0.5 for the second.

First: C11A C30U G56A A69C
Second: C11A C31A
The yeast fitness of the first is lower: at most 0.5 for the first, 0.524 for the second.

Going from C11A C31A C61A to C11A C31A C61G A65C A70C, the yeast fitness falls from 0.563 to at most 0.5.

First: C11A C31A C66G A69U
Second: C11A C31A G44C A65G
The yeast fitness of the first is lower: at most 0.5 for the first, 0.553 for the second.

C11A C31A G44C A65U and C11A C31A G51C cannot be ordered by yeast fitness: at most 0.5 for the first, at most 0.5 for the second.

C11A C31A G68C and C11A C31A U53A cannot be ordered by yeast fitness: at most 0.5 for the first, at most 0.5 for the second.

First: C11A C31G A42U
Second: C11A C31G A70U
The yeast fitness of the first is higher: 0.537 for the first, at most 0.5 for the second.

C11A C31G C33U C61G U64A and C11A C31G C34G C46G U59A G63A cannot be ordered by yeast fitness: at most 0.5 for the first, at most 0.5 for the second.

First: C11A C31G C60U
Second: C11A C31U
The yeast fitness of the first is lower: at most 0.5 for the first, 0.664 for the second.

C11A C31U A65U and C11A C31U A69C A70G cannot be ordered by yeast fitness: at most 0.5 for the first, at most 0.5 for the second.

First: C11A C31U A70U
Second: C11A C31U C34U G58C C60U C62U G63C
The yeast fitness of the first is higher: 0.629 for the first, at most 0.5 for the second.

Going from C11A C31U C62A to C11A C31U C62U, the yeast fitness rises from at most 0.5 to 0.544.

Going from C11A C31U G56A G58C to C11A C31U U53A, the yeast fitness falls from 0.595 to 0.513.

Going from C11A C33A A36C to C11A C33A A36C G63C C66G, the yeast fitness rises from 0.506 to 0.582.

First: C11A C33G
Second: C11A C33G A43C G68A A70G
The yeast fitness of the first is higher: 0.654 for the first, at most 0.5 for the second.

Compared with C11A C33G C34G C61A, C11A C33U is higher in yeast fitness: at most 0.5 for the first, 0.533 for the second.

C11A C33U A43U G67A and C11A C33U C49U C61U cannot be ordered by yeast fitness: at most 0.5 for the first, at most 0.5 for the second.

First: C11A C33U C60G
Second: C11A C33U U54C
The yeast fitness of the first is higher: 0.531 for the first, at most 0.5 for the second.

C11A C34A C55U C60A and C11A C34A G44C A70U cannot be ordered by yeast fitness: at most 0.5 for the first, at most 0.5 for the second.

Going from C11A C34A G58C to C11A C34G A43G C46G, the yeast fitness rises from at most 0.5 to 0.708.

C11A C34G A65U and C11A C34G U59G cannot be ordered by yeast fitness: at most 0.5 for the first, at most 0.5 for the second.

Going from C11A C34U to C11A C46A, the yeast fitness rises from 0.552 to 0.745.

Compared with C11A C46G, C11A C46U C62A A65C is lower in yeast fitness: 0.651 for the first, at most 0.5 for the second.

Going from C11A C49A C61G to C11A C49G, the yeast fitness rises from 0.53 to 0.782.

Compared with C11A C49G A69U, C11A C49U is higher in yeast fitness: 0.585 for the first, 0.658 for the second.

C11A C55G C66A and C11A C60A cannot be ordered by yeast fitness: at most 0.5 for the first, at most 0.5 for the second.

Going from C11A C61A to C11A C61G A65C, the yeast fitness falls from 0.613 to 0.567.

Going from C11A C61G A65C A70C to C11A C61U, the yeast fitness rises from at most 0.5 to 0.621.

C11A C61U A65G G67C and C11A C62A A65C cannot be ordered by yeast fitness: at most 0.5 for the first, at most 0.5 for the second.

C11A C62A A70U and C11A C62G A69U cannot be ordered by yeast fitness: at most 0.5 for the first, at most 0.5 for the second.

First: C11A C66G
Second: C11A G12A A20C C29U
The yeast fitness of the first is higher: 0.613 for the first, at most 0.5 for the second.

C11A G12A G23A C33G A45C and C11A G12A G48A G50A cannot be ordered by yeast fitness: at most 0.5 for the first, at most 0.5 for the second.

First: C11A G12C
Second: C11A G12C C33U A43C
The yeast fitness of the first is higher: 0.612 for the first, at most 0.5 for the second.

C11A G12C U53G A65U and C11A G17A C62U C66U cannot be ordered by yeast fitness: at most 0.5 for the first, at most 0.5 for the second.

Compared with C11A G17A U35G, C11A G17A U35G U59C is higher in yeast fitness: at most 0.5 for the first, 0.568 for the second.

C11A G17C C22G G23C G58C A70G and C11A G17U A20G C31A cannot be ordered by yeast fitness: at most 0.5 for the first, at most 0.5 for the second.

First: C11A G18A A36G A42C
Second: C11A G18A A36U G41C C55U U64C
The yeast fitness of the first is higher: 0.711 for the first, at most 0.5 for the second.

First: C11A G18A C27U C34G A42C
Second: C11A G18A C31U
The yeast fitness of the first is lower: at most 0.5 for the first, 0.535 for the second.

First: C11A G18A C31U A69C
Second: C11A G18A G68A
The yeast fitness of the first is higher: 0.605 for the first, at most 0.5 for the second.

Compared with C11A G18C, C11A G18C C27A G48A U54C is higher in yeast fitness: at most 0.5 for the first, 0.76 for the second.

First: C11A G18C C27G
Second: C11A G23A A43U
The yeast fitness of the first is higher: 0.64 for the first, at most 0.5 for the second.

Going from C11A G23C G52C to C11A G25A G58C A65G, the yeast fitness falls from 0.57 to 0.568.

Going from C11A G25A U53A to C11A G25C A57U, the yeast fitness rises from at most 0.5 to 0.513.

C11A G25C C29U A43U A65C A70U and C11A G25C C29U C49U cannot be ordered by yeast fitness: at most 0.5 for the first, at most 0.5 for the second.

C11A G25C C29U C62A and C11A G25C C46U G50A cannot be ordered by yeast fitness: at most 0.5 for the first, at most 0.5 for the second.

Going from C11A G25C G44A A57G to C11A G25C U26C C29U A65C A70U, the yeast fitness rises from at most 0.5 to 0.558.

First: C11A G25C U28A A40U
Second: C11A G38A A40U G50C C60G A70G
The yeast fitness of the first is higher: 0.752 for the first, at most 0.5 for the second.

Going from C11A G39A to C11A G41A A45U G56C, the yeast fitness falls from 0.63 to at most 0.5.

C11A G41A A57C and C11A G41A G56A C62A cannot be ordered by yeast fitness: at most 0.5 for the first, at most 0.5 for the second.

Compared with C11A G41C, C11A G44A G48A is lower in yeast fitness: 0.714 for the first, 0.68 for the second.

C11A G50C C60U A70C and C11A G51A A65U cannot be ordered by yeast fitness: at most 0.5 for the first, at most 0.5 for the second.

C11A G51A U53A and C11A G51A U59A cannot be ordered by yeast fitness: at most 0.5 for the first, at most 0.5 for the second.

Going from C11A G51C to C11A G52A C62U, the yeast fitness falls from 0.585 to at most 0.5.

Going from C11A G52C C61G to C11A G56A, the yeast fitness rises from 0.618 to 0.739.

First: C11A G56C
Second: C11A G58A G68A
The yeast fitness of the first is lower: at most 0.5 for the first, 0.621 for the second.

C11A G58A G68A A69U A70U and C11A G58A G68U cannot be ordered by yeast fitness: at most 0.5 for the first, at most 0.5 for the second.

Going from C11A G67A to C11A G67C, the yeast fitness rises from 0.555 to 0.574.

Compared with C11A G68C, C11A U13A A14U G23C A69U is lower in yeast fitness: 0.656 for the first, at most 0.5 for the second.

Going from C11A U13A A20G G68C A69C to C11A U13A A20U, the yeast fitness falls from 0.626 to at most 0.5.

C11A U13A A20U G63A A65U and C11A U13A A42U C55A cannot be ordered by yeast fitness: at most 0.5 for the first, at most 0.5 for the second.

C11A U13A A42U G50A C55A and C11A U13A C29A G48A C66U cannot be ordered by yeast fitness: at most 0.5 for the first, at most 0.5 for the second.

Compared with C11A U13A C31G, C11A U13C A14G G44C C46A C49G is lower in yeast fitness: 0.608 for the first, at most 0.5 for the second.

C11A U13C C27A C60G A65G and C11A U13C C27A G63A cannot be ordered by yeast fitness: at most 0.5 for the first, at most 0.5 for the second.

C11A U13G C27G and C11A U13G C34G A43U C61G cannot be ordered by yeast fitness: at most 0.5 for the first, at most 0.5 for the second.

Compared with C11A U13G C55A, C11A U16A is lower in yeast fitness: 0.659 for the first, 0.58 for the second.

C11A U16A C30G G44C C61A and C11A U16C C34G A65G G67A cannot be ordered by yeast fitness: at most 0.5 for the first, at most 0.5 for the second.

C11A U16C G18C A45C A57C C62U and C11A U16C G18C A45C A57C G67A G68C cannot be ordered by yeast fitness: at most 0.5 for the first, at most 0.5 for the second.

C11A U16C G18C A45C A57C G68A and C11A U16C G18C A45C A57C G68C A69G cannot be ordered by yeast fitness: at most 0.5 for the first, at most 0.5 for the second.

C11A U16C G18C A45C A57U U59C and C11A U16C G18C A45C U59A cannot be ordered by yeast fitness: at most 0.5 for the first, at most 0.5 for the second.

First: C11A U16C U28C U32G C49G C55A
Second: C11A U16C U32G
The yeast fitness of the first is lower: at most 0.5 for the first, 0.523 for the second.

Compared with C11A U16C U32G A36G C49G C55A, C11A U16C U32G C49G C55A is higher in yeast fitness: 0.53 for the first, 0.546 for the second.

C11A U16C U32G C49G C55A C66G A70C and C11A U16C U32G C49G C62U cannot be ordered by yeast fitness: at most 0.5 for the first, at most 0.5 for the second.

C11A U16C U32G C49U G56A A65C and C11A U16C U32G U64G cannot be ordered by yeast fitness: at most 0.5 for the first, at most 0.5 for the second.

C11A U16G C33U and C11A U16G U53G cannot be ordered by yeast fitness: at most 0.5 for the first, at most 0.5 for the second.

C11A U19A A42U A45C U47C C55U A69C and C11A U19A C27U A42U A45C C55U A69C cannot be ordered by yeast fitness: at most 0.5 for the first, at most 0.5 for the second.

C11A U19A C29A U32A U54C C55G C60G and C11A U19A C29A U32A U54C C55G C60G A65G cannot be ordered by yeast fitness: at most 0.5 for the first, at most 0.5 for the second.

Going from C11A U19A C55A C61U to C11A U19A G52A, the yeast fitness falls from 0.605 to at most 0.5.

Compared with C11A U19A U47C C55A C61U, C11A U19C is higher in yeast fitness: at most 0.5 for the first, 0.706 for the second.

For C11A U19C A21U A43U G58C C60A C66U, the yeast fitness was 0.531.
